{"source": "paper PMC6146385", "about": "(Acta Pharmaceutica Sinica. B, 2018)", "key": {"SULT2A1 [1]": {"molecular_target": "T1, SULT2A1 (Homo sapiens, UniProt Q06520)", "T1 sequence (Q06520 1-285)": "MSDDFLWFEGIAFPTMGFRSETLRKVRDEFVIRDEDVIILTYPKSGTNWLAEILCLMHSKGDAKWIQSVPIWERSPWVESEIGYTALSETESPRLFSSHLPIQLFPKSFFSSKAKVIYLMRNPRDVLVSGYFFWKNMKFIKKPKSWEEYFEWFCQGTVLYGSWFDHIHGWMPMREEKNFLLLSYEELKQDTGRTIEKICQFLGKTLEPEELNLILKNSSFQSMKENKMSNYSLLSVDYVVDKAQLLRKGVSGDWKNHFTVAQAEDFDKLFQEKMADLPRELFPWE", "assay": "Sulfation of AB, DHEA and bufadienolides by recombinant human SULT2A1", "assay_type": "in vitro ADME"}, "[2]": {"molecular_target": "T2, AB sulfation in HLC (SULT2A1) (Homo sapiens, UniProt Q06520)", "T2 sequence (Q06520 1-285)": "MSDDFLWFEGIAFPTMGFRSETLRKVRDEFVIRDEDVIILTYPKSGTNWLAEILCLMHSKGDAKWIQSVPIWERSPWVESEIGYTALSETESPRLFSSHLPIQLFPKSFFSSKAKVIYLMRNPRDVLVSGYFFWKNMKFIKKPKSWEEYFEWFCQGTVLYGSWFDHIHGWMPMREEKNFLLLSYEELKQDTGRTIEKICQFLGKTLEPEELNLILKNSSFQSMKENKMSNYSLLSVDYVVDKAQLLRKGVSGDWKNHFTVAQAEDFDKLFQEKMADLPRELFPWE", "assay": "Chemical inhibition of AB sulfation in HLC", "assay_type": "biochemical", "settings": "for residual activity of AB sulfation / inhibition of AB sulfation: HLC, Fig. 2A"}, "[3]": {"molecular_target": "T3, AB sulfation in cytosol of human kidney, small intestine and brain (Homo sapiens, UniProt Q06520)", "T3 sequence (Q06520 1-285)": "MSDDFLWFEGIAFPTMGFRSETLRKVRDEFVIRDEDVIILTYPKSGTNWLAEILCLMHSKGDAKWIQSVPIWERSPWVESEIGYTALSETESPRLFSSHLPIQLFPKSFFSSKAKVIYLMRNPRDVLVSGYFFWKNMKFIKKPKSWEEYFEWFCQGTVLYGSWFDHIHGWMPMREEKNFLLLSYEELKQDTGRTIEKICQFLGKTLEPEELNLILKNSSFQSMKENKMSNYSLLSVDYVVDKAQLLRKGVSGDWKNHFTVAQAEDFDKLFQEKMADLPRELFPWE", "assay": "Inhibition of AB sulfation in cytosol of human kidney, small intestine and brain", "assay_type": "biochemical", "settings": "Fig. S5"}, "SULT2A1 [4]": {"molecular_target": "T1, SULT2A1", "assay": "Inhibition of AB sulfation in rhSULT2A1", "assay_type": "biochemical"}, "SULT1E1": {"molecular_target": "T4, SULT1E1 (Homo sapiens, UniProt P49888)", "T4 sequence (P49888 1-294)": "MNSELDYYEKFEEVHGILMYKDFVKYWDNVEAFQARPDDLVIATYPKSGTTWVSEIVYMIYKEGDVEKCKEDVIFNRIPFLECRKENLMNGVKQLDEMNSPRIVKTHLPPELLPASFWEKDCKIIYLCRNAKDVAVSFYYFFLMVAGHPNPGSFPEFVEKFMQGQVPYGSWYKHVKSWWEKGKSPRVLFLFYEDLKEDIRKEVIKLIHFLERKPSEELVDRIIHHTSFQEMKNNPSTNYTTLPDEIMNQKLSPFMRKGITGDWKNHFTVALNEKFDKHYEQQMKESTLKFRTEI", "assay": "DHEA sulfation kinetics by recombinant SULT1E1", "assay_type": "in vitro ADME"}, "SULT2A1 (sulfation)": {"system": "SULT2A1 (sulfation)", "assay": "Sulfation kinetics and rate in pooled human liver cytosols", "assay_type": "in vitro ADME", "settings": "human, pooled human liver cytosols (HLC), pH 7.4, Km, sulfation by HLC", "in_short": "(§1)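 Substrate-concentration series with pooled mixed-gender human liver cytosol or recombinant human SULTs. Buffer is 50 mmol/L potassium phosphate, pH 7.4, with DTT 8 mmol/L, MgCl2 5 mmol/L and PAPS 4 mmol/L, at 37 °C and within linear formation conditions. Sulfate is quantified by LC–MS/MS. Eadie–Hofstee plots choose the Michaelis–Menten or substrate-inhibition fit. Km, Vmax (and Ksi) come from nonlinear regression. Duplicates in three independent experiments.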"}, "[5]": {"assay": "Sulfation kinetics and rate in pooled human liver cytosols", "assay_type": "in vitro ADME", "settings": "human, pooled human liver cytosols (HLC), pH 7.4", "in_short": "as §1"}, "[6]": {"system": "pooled human liver cytosols (HLC)", "assay": "Sulfation kinetics and rate in pooled human liver cytosols", "assay_type": "in vitro ADME", "in_short": "as §1"}, "[7]": {"substrate": "C[C@]12CC[C@H](O)CC1=CC[C@@H]1[C@@H]2CC[C@]2(C)C(=O)CC[C@@H]12", "assay": "DHEA sulfation kinetics by recombinant SULT1E1", "assay_type": "in vitro ADME, human", "settings": "other: sulfation by SULT1E1; pH 7.4; 37.0 °C"}, "[8]": {"substrate": "C[C@]12CC[C@H](O)CC1=CC[C@@H]1[C@@H]2CC[C@]2(C)C(=O)CC[C@@H]12", "assay": "Sulfation of AB, DHEA and bufadienolides by recombinant human SULT2A1", "assay_type": "in vitro ADME", "settings": "other: sulfation by SULT2A1; pH 7.4; 37.0 °C"}}, "data": [{"molecule": "C[C@]12CC[C@H](O)CC1=CC[C@@H]1[C@@H]2CC[C@]2(C)C(=O)CC[C@@H]12", "note": "[DHEA, dehydroepiandrosterone]", "values": [{"measurement": "microsomal CLint", "setting": "SULT2A1 [1]; human, recombinant human SULT2A1 (rhSULT2A1), pH 7.4", "value": 2940, "unit": "µL/min/mg"}, {"measurement": "kinetic model of sulfation", "setting": "SULT2A1 [1]; rhSULT2A1, Eadie–Hofstee plot", "value": "substrate inhibition kinetic model"}, {"measurement": "Ksi", "setting": "SULT2A1 [1]; sulfation by SULT2A1", "value": "2.2 ± 0.9", "unit": "µmol/L"}, {"measurement": "IC50", "setting": "[2]", "value": 1880, "unit": "nM"}, {"measurement": "residual activity of AB sulfation", "setting": "[2]", "value": "less than 10%"}, {"measurement": "inhibitory effect toward AB sulfation in different organs", "setting": "[3]", "value": "strong inhibitory effect"}, {"measurement": "IC50", "setting": "SULT2A1 [4]", "value": 1640, "unit": "nM"}, {"measurement": "CLint of SULT1E1-mediated sulfation, fold higher than for SULT2A1", "setting": "SULT1E1; SULT1E1 vs SULT2A1", "value": 1.5, "unit": "fold"}, {"measurement": "Km of SULT1E1-mediated sulfation, fold lower than for SULT2A1", "setting": "SULT1E1; SULT1E1 vs SULT2A1", "value": 7.2, "unit": "fold"}, {"measurement": "microsomal CLint", "setting": "SULT1E1; human, recombinant human SULT1E1 (rhSULT1E1), pH 7.4", "value": 4260, "unit": "µL/min/mg"}, {"measurement": "kinetic model of sulfation", "setting": "SULT1E1; rhSULT1E1", "value": "substrate inhibition kinetic model"}, {"measurement": "Ksi", "setting": "SULT1E1; sulfation by SULT1E1", "value": "2.9 ± 1.2", "unit": "µmol/L"}, {"measurement": "Km", "setting": "SULT2A1 (sulfation)", "value": "1080 ± 170", "unit": "nM"}, {"measurement": "microsomal CLint", "setting": "[5]", "value": 48.2, "unit": "µL/min/mg"}, {"measurement": "kinetic model of sulfation", "setting": "[6]; HLC, Eadie–Hofstee plot", "value": "substrate inhibition kinetic model"}, {"measurement": "Ksi", "setting": "[6]; sulfation by HLC", "value": "17.2 ± 2.9", "unit": "µmol/L"}, {"measurement": "Vm", "setting": "[6]; sulfation by HLC", "value": "0.052 ± 0.004", "unit": "nmol/min/mg"}]}, {"molecule": "CC(C)Cc1ccc(C(C)C(=O)O)cc1", "note": "(centres unmarked) [ibuprofen]", "values": [{"measurement": "inhibition of AB sulfation", "setting": "[2]", "value": "less than 20%"}]}, {"molecule": "CC1(C)[C@@H](O)CC[C@]2(C)[C@H]3C(=O)C=C4[C@@H]5C[C@@](C)(C(=O)O)CC[C@]5(C)CC[C@@]4(C)[C@]3(C)CC[C@@H]12", "note": "[GA, glycyrrhetinic acid]", "values": [{"measurement": "residual activity of AB sulfation", "setting": "[2]", "value": "less than 10%"}, {"measurement": "inhibitory effect toward AB sulfation in different organs", "setting": "[3]", "value": "strong inhibitory effect"}]}, {"molecule": "C[C@]12CC[C@H](O)C[C@H]1CC[C@@H]1[C@@H]2CC[C@]2(C)[C@@H](c3ccc(=O)oc3)C[C@H]3O[C@]132", "note": "[RB, resibufogenin]", "values": [{"measurement": "sulfation rates by SULT2A1 compared with other bufadienolides", "setting": "SULT2A1 [1]; 1, 10 and 100 µmol/L, 0.1 mg/mL protein, 60 min, Fig. S1B", "value": "higher than those of other bufadienolides"}, {"measurement": "trend of sulfation rate with increasing substrate concentration", "setting": "SULT2A1 [1]; up to 100 µmol/L, SULT2A1", "value": "decreasing trend"}]}, {"molecule": "CS(=O)(=O)Nc1ccc([N+](=O)[O-])cc1Oc1ccccc1", "note": "[nimesulide]", "values": [{"measurement": "inhibition of AB sulfation", "setting": "[2]", "value": "less than 20%"}]}, {"molecule": "Cc1cccc(Nc2ccccc2C(=O)O)c1C", "note": "[MFC, mefenamic acid]", "values": [{"measurement": "inhibition of AB sulfation", "setting": "[2]", "value": "less than 20%"}]}, {"molecule": "C[C@]12CC[C@@H]3c4ccc(O)cc4CC[C@H]3[C@@H]1CCC2=O", "note": "[estrone]", "values": [{"measurement": "inhibition of AB sulfation", "setting": "[2]", "value": "less than 20%"}]}, {"molecule": "O=[N+]([O-])c1cc(Cl)c(O)c(Cl)c1", "note": "[DCNP, 2,6-dichloro-p-nitrophenol]", "values": [{"measurement": "inhibition of AB sulfation", "setting": "[2]", "value": "less than 20%"}]}, {"molecule": "rhSULT1E1 (Homo sapiens) (protein) MNSELDYYEKFEEVHGILMYKDFVKYWDNVEAFQARPDDLVIATYPKSGTTWVSEIVYMIYKEGDVEKCKEDVIFNRIPFLECRKENLMNGVKQLDEMNSPRIVKTHLPPELLPASFWEKDCKIIYLCRNAKDVAVSFYYFFLMVAGHPNPGSFPEFVEKFMQGQVPYGSWYKHVKSWWEKGKSPRVLFLFYEDLKEDIRKEVIKLIHFLERKPSEELVDRIIHHTSFQEMKNNPSTNYTTLPDEIMNQKLSPFMRKGITGDWKNHFTVALNEKFDKHYEQQMKESTLKFRTEI", "values": [{"measurement": "Km", "setting": "[7]", "value": "0.34 ± 0.13", "unit": "µmol/L"}, {"measurement": "Vmax", "setting": "[7]", "value": 0.00145, "unit": "µmol/min/mg"}, {"measurement": "Vmax/Km", "setting": "[7]", "value": 4260, "unit": "µL/min/mg"}]}, {"molecule": "rhSULT2A1 (Homo sapiens) (protein) MSDDFLWFEGIAFPTMGFRSETLRKVRDEFVIRDEDVIILTYPKSGTNWLAEILCLMHSKGDAKWIQSVPIWERSPWVESEIGYTALSETESPRLFSSHLPIQLFPKSFFSSKAKVIYLMRNPRDVLVSGYFFWKNMKFIKKPKSWEEYFEWFCQGTVLYGSWFDHIHGWMPMREEKNFLLLSYEELKQDTGRTIEKICQFLGKTLEPEELNLILKNSSFQSMKENKMSNYSLLSVDYVVDKAQLLRKGVSGDWKNHFTVAQAEDFDKLFQEKMADLPRELFPWE", "values": [{"measurement": "Km", "setting": "[8]", "value": "2.48 ± 1.15", "unit": "µmol/L"}, {"measurement": "Vmax", "setting": "[8]", "value": 0.0073, "unit": "µmol/min/mg"}, {"measurement": "Vmax/Km", "setting": "[8]", "value": 2940, "unit": "µL/min/mg"}]}]}
